The values below come from article PMC6363535 (Journal of pharmaceutical and biomedical analysis, 2018).

Series [1] concerns mAb 2G11G4. Put plainly: indirect competitive ELISA. The class given is binding, mouse. The conditions noted are these: for Cross reactivity: (IC50 of dihydroartemisinin/IC50 of the other compound) × 100; for IC50: icELISA, mAb 2G11G4, coating antigen 9-O-succinyldihydroartemisinin-OVA.
Series [2] concerns mAb 3D82G7. The conditions noted are these: cited from earlier work.
Series [3] deals with artemisinin antibody developed earlier. The conditions noted are these: cited from earlier work.
Series [4] concerns mAb 2G11G4. Put plainly: colloidal gold-based lateral flow immunoassay. The class given is binding, mouse. The conditions noted are these: for dipstick cross-reaction: drug concentration less than 100 ng/mL; for dipstick test line: standards at 100 ng/mL; for dipstick inhibition: standards at 500 ng/mL. The essentials:
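Anti-DHA mAb adsorbed onto 30 nm colloidal gold at pH 7.8, blocked with BSA, pelleted and resuspended in 0.01 M PBS pH 7.0. Gold-mAb was used at 30 μg/mL. Capture lines on nitrocellulose were 9-O-succinyl-DHA-BSA (1 mg/mL, test) and goat anti-mouse IgG (0.4 mg/mL, control), 5 mm apart. Aqueous DHA standards were 0–100 ng/mL. Indicator range is the lowest concentration at which the test line disappears visually.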

The nature of series [5]: time course of DHA degradation in malaria culture, measured by icELISA. The class given is in vitro ADME, Plasmodium falciparum.
For series [6] the following is noted: buffer solution (pH=7.4); cited from earlier work.
For series [7] the following is noted: general statement, no reference given; cited from earlier work.

Each structure is given as a SMILES string. In brackets after ≈: the same amount, converted by molar mass. Bounds are passed on as bounds.

In series [1], `C[C@H]1[C@H](OC(=O)CCC(=O)O)O[C@@H]2O[C@@]3(C)CC[C@H]4[C@H](C)CC[C@@H]1[C@@]24OO3` [Artesunate] displayed a Cross reactivity of 1.6% and an IC50 of 0.0704 µg/mL (≈ 0.183 µM). In series [1] (listed as artesunate), the Cross reactivity result was “low or no cross reactivity”. The cross-reactivity in series [2] is reported as 460%. In series [3], the cross-reactivity is reported as 650%. Moreover, in series [4], the dipstick cross-reaction entry is reported as “did not cross-react”, the dipstick test line result is recorded as “showed obvious color” and the dipstick inhibition entry is on record as “different degrees of inhibition”.

In the case of `CCN(CC)CCCC(C)Nc1ccnc2cc(Cl)ccc12` (stereo not drawn) [Chloroquine], the IC50 in series [1] was greater than 20 µg/mL.

Molecule `C[C@H]1[C@@H](O)O[C@@H]2O[C@@]3(C)CC[C@H]4[C@H](C)CC[C@@H]1[C@@]24OO3` [Dihydroartemisinin] had a Cross reactivity in series [1] of 100%. Further, the “working range (IC20 – IC80)” value in series [1] (DHA concentration causing 20–80% inhibition of the signal) was in the range of 0.00026 to 0.00487 µg/mL. The molecule also gave a half-inhibitory concentration (IC50) in series [1] of 0.00116 µg/mL (≈ 0.00408 µM). Moreover, the “indicator range (lowest concentration at which the test line was not visible)” value in series [4] (dipstick, serially diluted standard DHA) was in the range of 50 to 100 ng/mL. The half-life at 200 nM is 3.64 ± 0.48 h in series [5] (Plasmodium falciparum), 5.56 ± 0.87 h in series [5] (culture medium only (no cells)) and 4.55 ± 0.69 h in series [5] (red blood cells in culture medium at 5% hematocrit). The “DHA concentration after 12 h of incubation” value in series [5] (parasite culture at 5% parasitemia, starting concentration 200 nM) is recorded as less than 4 nM. In addition, the half-life in series [6] is 5.5 h.

In the case of `Clc1ccc2c(N3CCN(CCCN4CCN(c5ccnc6cc(Cl)ccc56)CC4)CC3)ccnc2c1` [Piperaquine], in series [1], the Cross reactivity is less than 0.02% and the IC50 was greater than 20 µg/mL.

On to `C[C@@H]1CC[C@H]2[C@@H](C)C(=O)O[C@@H]3O[C@@]4(C)CC[C@@H]1[C@]32OO4` [Artemisinin], for which, in series [1], the Cross reactivity worked out at 52.3% and the IC50 is 0.00222 µg/mL (≈ 0.00786 µM). In series [4], the dipstick cross-reaction result is “did not cross-react”, the dipstick test line result was “showed obvious color” and the dipstick inhibition result is “different degrees of inhibition”. In addition, the water solubility result in series [7] is “poor water solubility”.

As to `CO[C@H]1O[C@@H]2O[C@@]3(C)CC[C@H]4[C@H](C)CC[C@@H]([C@H]1C)[C@@]24OO3` [Artemether], in series [1], the Cross reactivity is less than 0.02% and the concentration for half-maximal inhibition (IC50) was greater than 20 µg/mL. In series [4], the dipstick cross-reaction entry was “did not cross-react”, the dipstick test line result is recorded as “showed obvious color” and the dipstick inhibition result is reported as “no inhibition”. Also, the water solubility entry in series [7] was “poor water solubility”.

In series [1], `CCN(CC)Cc1cc(Nc2ccnc3cc(Cl)ccc23)ccc1O` [Amodiaquine] gave a Cross reactivity of less than 0.02% and an IC50 greater than 20 µg/mL.

In series [1], `CCCCN(CCCC)CC(O)c1cc(Cl)cc2c1-c1ccc(Cl)cc1/C2=C/c1ccc(Cl)cc1` (stereo not drawn) [Lumefantrine] yielded a Cross reactivity of less than 0.02% and a concentration for half-maximal inhibition (IC50) greater than 20 µg/mL.

In general, IC50 refers to the concentration at which inhibition is half-maximal. The low end stands for greater potency in that assay, the high end for weaker potency in that assay. For orientation: half-life means the time in which the quantity being followed falls by half.
